Test results as given in publication PMC7311271 (Nature chemical biology, 2020).

Assays:
recombinant human G6PD = recombinant human G6PD (Homo sapiens, UniProt P11413); experiment: G6PD diaphorase-coupled enzymatic assay; format: biochemical
Procedure, shortened: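 Recombinant human G6PD was expressed in E. coli with an N-terminal His6 tag, purified on Ni, thrombin-cleaved and size-excluded. Reactions started with 1 mM G6P at 30 °C, read each minute (ex 530/em 590 nm). RFU/min was normalised to no-compound wells, and IC50 came from a 4-parameter fit.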

[1] = tested on: G6PD cellular activity in HepG2 cells; experiment: 6-pg levels in HepG2 cells; format: cell-based, human
Procedure, shortened: (§1)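 Adherent HepG2 or HCT116 cells were grown to 80% confluency in 6-well plates, then given fresh medium containing the test compound over a dose range. They were incubated 2 h at 37 °C, 5% CO2. Metabolites were extracted ~30 min at −20 °C, scraped and centrifuged (15 min, 16,000 rpm, 4 °C). Supernatants were analysed by LC-MS for 6-pg, NADPH and NADP+ (n = 3).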

[2] = tested on: G6PD cellular activity in HCT116-mPgd cells; experiment: 6-pg levels in HCT116-mPgd cells; format: cell-based, human; details: dose response, compared with DHEA
[3] = tested on: G6PD cellular activity in HCT116 cells; experiment: NADPH active hydride 2H-labeling from [1-2H]-glucose in HCT116 cells; format: cell-based, human
Procedure, shortened: (§2)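 HCT116 cells were incubated 2 h at 37 °C, 5% CO2 in medium containing [1-2H]-glucose tracer plus increasing doses of the test compound. Read-out was 2H transfer to the NADPH active hydride or to free palmitic acid, measured by LC-MS; dose-response curves, n = 3.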

[4] = tested on: G6PD cellular activity in HCT116 cells; experiment: Free palmitic acid; format: cell-based, human; details: dose response
Procedure, shortened: as §2

HCT116 and HepG2 cells = experiment: NADPH pools and NADP+/NADPH ratio in HCT116 and HepG2 cells; format: cell-based, human
Procedure, shortened: as §1

G6PD in HepG2 lysates = G6PD in HepG2 lysates (Homo sapiens, UniProt P11413); experiment: Cellular thermal shift assay; format: binding; details: 50 μM, up to 56 °C
G6PD in HepG2 lysates, sequence (P11413 whole entry): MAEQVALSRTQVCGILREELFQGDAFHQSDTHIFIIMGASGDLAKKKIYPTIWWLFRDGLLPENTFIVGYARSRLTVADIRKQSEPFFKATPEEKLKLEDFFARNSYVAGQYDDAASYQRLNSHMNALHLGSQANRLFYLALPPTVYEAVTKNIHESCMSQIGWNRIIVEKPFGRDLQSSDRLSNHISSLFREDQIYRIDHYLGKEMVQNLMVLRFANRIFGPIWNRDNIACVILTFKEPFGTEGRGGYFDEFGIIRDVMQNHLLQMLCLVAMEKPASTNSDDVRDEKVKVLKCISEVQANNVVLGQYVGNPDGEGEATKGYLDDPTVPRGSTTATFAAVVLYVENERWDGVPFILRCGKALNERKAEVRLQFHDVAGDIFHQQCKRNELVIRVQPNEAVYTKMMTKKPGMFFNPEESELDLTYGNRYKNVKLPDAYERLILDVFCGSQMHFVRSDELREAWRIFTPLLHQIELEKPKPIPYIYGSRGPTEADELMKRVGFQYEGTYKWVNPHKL
Procedure, shortened: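 Lysates took test compound or DMSO for 30 min on ice, then were heated 3 min at 47, 50, 53 or 56 °C. After 3 min cooling at room temperature, insoluble material was spun out (17,000 g, 20 min). G6PD signal is expressed relative to the DMSO control.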

HCT116 cells [5] = experiment: Colony formation; format: cell-based, human; details: increasing doses
T cell lineages = experiment: LC-MS quantification of NADPH and NADP+ pools, T cell lineages; format: cell-based
Procedure, shortened: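 Suspension T cells (2×10^6 in 1 mL medium, 12-well plates) were incubated with the test compound. Metabolites were acid-extracted 5 min on ice and neutralised with NH4HCO3. After centrifugation (15 min, 16,000 rpm, 4 °C), supernatants were analysed for NADPH and NADP+ by LC-MS.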

[6] = tested on: RBC = red blood cells (mouse); experiment: LC-MS quantification of NADPH pools, RBCs; format: cell-based
Procedure, shortened: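 Mouse blood was collected by cardiac puncture into heparin. Serum and buffy coat were removed after a 500 rpm spin at 4 °C, and cells were washed three times in PBS and used immediately in RPMI. Red cells (2×10^6 in 1 mL, 12-well plates) were incubated with the test compound, acid-extracted, neutralised with NH4HCO3, and analysed for NADPH by LC-MS.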

[7] = tested on: mouse bone-marrow derived macrophages; experiment: LC-MS quantification of NADPH pools, macrophages; format: cell-based
neutrophils = experiment: NADPH in neutrophils; format: cell-based
Procedure, shortened: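 Mouse neutrophils were enriched by negative selection from femur/tibia bone marrow of 8–12 week old mice. Cells were cultured in RPMI with 10% heat-inactivated FBS, 5 mM HEPES and 2 mM EDTA. Metabolites were extracted after 30 min of PMA stimulation and analysed for NADPH by LC-MS.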

[8] = tested on: G6PD in active mouse CD8+ and CD4+ T cells; experiment: NADPH labeling, NADPH, NADP+ and 6-pg levels in active T cells; format: cell-based
Procedure, shortened: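 Active CD8+ T cells (day 4–5 post-activation), including cells from G6PD-Tg mice and littermate controls, were treated 2 h with increasing test-compound doses, with a [1-2H]-glucose tracer for labeling. For reversibility, cells were pretreated 2 h, then moved to final media for 2 h. For absolute quantification, extracts were spiked with NADP+ or NADPH standards, and packed cell volume was taken as 1.5 µL per 2 × 10^6 cells. Analysis was by LC-MS, n = 3, two-tailed unpaired t-test.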

[9] = tested on: oxPPP flux in active CD8+ T cells; experiment: Absolute oxPPP flux by 14CO2 emission; format: cell-based, mouse; details: 10 μM, 4 h
Procedure, shortened: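 Active mouse CD8+ T cells were used at day 4 post plate-bound anti-CD3/anti-CD28 stimulation, cultured with IL-2. Three million cells were incubated 4 h in a sealed flask with 0.1% DMSO or 10 μM test compound. Released 14CO2 was trapped in 10 M KOH, the reaction was stopped with 1 M HCl, and radioactivity was counted by scintillation. Flux (fmol h-1 cell-1) was normalised to cell number, labeling time and tracer fraction; mean ± SD, n = 5.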

active CD8+ T cells [10] = experiment: Fatty acid synthesis; format: cell-based, mouse; details: 2 h, [U-13C]glucose tracer
[11] = tested on: active CD8+ and CD4+ T cells; experiment: Intracellular ROS; format: cell-based, mouse; details: 2 h
Procedure, shortened: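 Active mouse T cells were incubated 2 h with increasing test-compound concentrations, then stained with CellROX Green and a viability dye and analysed by flow cytometry.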

[12] = tested on: mouse naïve CD8+ T cells stimulated by CD3/CD28 + IL-2; experiment: T cell activation markers; format: cell-based; details: increasing concentrations
Procedure, shortened: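 Naïve CD8+ T cells were isolated from mouse spleens as strained single-cell suspensions in PBS with 0.5% BSA and 2 mM EDTA. Cells were rested with IL-7 (50 U/mL) or stimulated 48 h on plate-bound anti-CD3 (10 µg/ml) plus anti-CD28 (5 µg/ml) in RPMI with 100 μM alanine and IL-2 (100 U/mL), with increasing test compound. Read-outs were Live/Dead Aqua viability, surface CD69 and CD25, and FSC-A size. Two independent experiments were run.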

CD8+ T cells [13] = experiment: CD8+ T cell proliferation by Cell Trace Violet dilution; format: cell-based, mouse; details: day 4 post-activation
Procedure, shortened: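 Naïve CD8+ T cells were isolated from mouse spleen by magnetic bead selection and stained with CellTrace Violet. Cells were kept naïve with IL-7 or stimulated with anti-CD3/anti-CD28 + IL-2, in increasing test-compound concentrations. Cells were refed at days 2 and 3. At day 4, dye dilution was read by flow cytometry with propidium iodide as viability stain; 2 independent experiments.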

CD8+ T cells [14] = experiment: CD8+ T cell viability; format: cell-based, mouse
CD4+ T cells = experiment: CD4+ T cell proliferation by CFSE dilution; format: cell-based, mouse; details: day 3 post-activation
Procedure, shortened: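 In a Treg suppression set-up, mouse Tconv cells were labeled with CFSE and Treg cells with CellTrace Violet. Tconv cells were stimulated with irradiated antigen-presenting cells plus CD3ε mAb (1 µg/mL). After 72 h, proliferation was read by flow cytometry as dye dilution.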

active CD8+ T cells [15] = experiment: Intracellular cytokines in active CD8+ T cells; format: cell-based, mouse; details: PMA + IO, increasing doses
Procedure, shortened: (§3)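 Mouse CD4+ or CD8+ T cells were activated 48 h with plate-bound anti-CD3 (10 µg/ml)/anti-CD28 (5 µg/ml), IL-2 (100 U/mL) and 100 μM alanine, then kept in IL-2 and used at day 4–5. Cells were restimulated 6 h with PMA (20 ng/ml) + ionomycin (1 ug/ml), GolgiStop and increasing test-compound concentrations. After Live/Dead Aqua, CD4/CD8a surface staining, fixation and permeabilisation, IFNγ, TNFα and IL-2 were read by flow cytometry.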

active CD4+ T cells = experiment: Intracellular cytokines in active CD4+ T cells; format: cell-based, mouse; details: PMA + IO, increasing doses
Procedure, shortened: as §3

[16] = tested on: CD4+ T cells (Foxp3+ iTreg); experiment: Foxp3+ iTreg formation and proliferation; format: cell-based, mouse; details: CD3/CD28 stimulation in the presence of TGF-β
[17] = tested on: bone marrow derived macrophages; experiment: Intracellular cytokines and iNOS in bone marrow derived macrophages; format: cell-based, mouse
Procedure, shortened: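 Mouse bone-marrow progenitors from femur and tibia were matured in DMEM with 10% FBS and 20% L929-conditioned medium. Macrophages were stimulated 6 h with LPS (100 ng/mL) + IFNγ (20 ng/mL), with GolgiStop and increasing test-compound concentrations. Cells were stained with Live/Dead Aqua, fixed and permeabilised, and stained for TNFα, IL-6 and iNOS before flow cytometry; 2 independent experiments.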

mouse neutrophils = experiment: Neutrophil oxidative burst assay; format: cell-based; details: PMA 100 nM, 50 μM
Procedure, shortened: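 Mouse bone-marrow neutrophils were plated at 2 × 10^5 cells/well in bicarbonate-free RPMI 1640 on Cell-Tak-coated wells, spun 200 × g for 1 min and rested 1 h at 37 °C. Test compound (50 µM) or vehicle was added just before the run. Oxidative burst was triggered with PMA (100 nM), and rotenone + antimycin A (0.5 µM each) were added at t = 20 min. OCR was measured by extracellular flux analysis; n = 6.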

human neutrophils = experiment: Neutrophil oxidative burst assay; format: cell-based; details: PMA 100 nM, 50 μM
Procedure, shortened: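 Human neutrophils were plated at 5 × 10^4 cells/well in RPMI 1640 with 0.1% human serum albumin on Cell-Tak-coated wells, spun 200 × g for 1 min and rested 1 h at 37 °C. Test compound (50 µM) or vehicle was added just before the run. Burst was triggered with PMA (100 nM), and OCR was measured by extracellular flux analysis; n = 6.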

HCT116 cells [18] = experiment: Metabolomics in wild-type and ΔG6PD HCT116 cells; format: cell-based, human; details: 50 μM, 2 h
Procedure, shortened: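 Adherent cells were grown to 80% confluency. Medium containing test compound was added, and cells were held at 37 °C in 5% CO2 for 2 h. Extraction was at −20 °C for ~30 min, after which wells were scraped and extracts centrifuged (16,000 rpm, 15 min, 4 °C). Supernatants were stored at −80 °C and analysed by LC-MS.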

CD8+ T cells [19] = experiment: Untargeted metabolomics on CD8+ T cells; format: cell-based, mouse; details: active CD8+ T cells, 2 h
Procedure, shortened: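 Active mouse CD8+ T cells were treated 2 h with the test compound. Water-soluble metabolites were extracted and profiled by LC-MS; mean, n = 3. Metabolites with fold-change > 4 were flagged.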

recombinant human G6PD, sequence (P11413 28-515): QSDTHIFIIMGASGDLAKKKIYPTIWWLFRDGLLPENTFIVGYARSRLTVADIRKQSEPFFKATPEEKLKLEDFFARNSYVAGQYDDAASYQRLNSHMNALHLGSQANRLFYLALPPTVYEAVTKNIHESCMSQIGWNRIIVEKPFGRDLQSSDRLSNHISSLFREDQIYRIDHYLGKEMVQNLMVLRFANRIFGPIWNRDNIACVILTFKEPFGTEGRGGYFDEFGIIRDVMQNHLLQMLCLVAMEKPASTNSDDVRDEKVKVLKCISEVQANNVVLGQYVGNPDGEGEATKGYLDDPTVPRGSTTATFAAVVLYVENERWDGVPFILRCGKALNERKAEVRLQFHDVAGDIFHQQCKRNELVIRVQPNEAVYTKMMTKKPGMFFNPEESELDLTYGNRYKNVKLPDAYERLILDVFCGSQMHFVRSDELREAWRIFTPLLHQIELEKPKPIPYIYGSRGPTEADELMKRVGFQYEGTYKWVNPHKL

`N#Cc1cc(Nc2ncc3c(n2)CCCCC3=O)cs1` [G6PDi-1, 4-([5-oxo-6H,7H,8H,9H-cyclohepta[d]pyrimidin-2-yl]amino)thiophene-2-carbonitrile] was tested, and the “mode of binding to G6PD” value (recombinant human G6PD; in vitro dilution experiments and competition assays against both substrates) was “reversibly and non-competitively”, the “dose-dependent decrease in 6-pg levels” value ([1]; HepG2 cells, dose response) was “dose-dependent decrease” and the IC50 ([1]; Homo sapiens, HepG2, read-out: IC50 for decrease in 6-pg levels) was roughly 13 µM. For the same molecule, the “suppression of 6-pg levels” value [2] was “much more effectively suppressed”, the “dose-dependent decrease in 2H transfer to NADPH's active hydride” value ([3]; dose response) was “dose-dependent decrease” and the “dose-dependent decrease in 2H transfer to C16:0” value [4] was “dose-dependent decrease”. For the same molecule, the NADPH pools (HCT116 and HepG2 cells; HCT116 and HepG2 cells) was “largely unperturbed”, the “NADP+/NADPH” value (HCT116 and HepG2 cells; HCT116 cells, dose response) was “dose-dependent increase” and the “thermal stabilization of G6PD” value (G6PD in HepG2 lysates) was “significant thermal stabilization”. The colony formation (HCT116 cells [5]) was “dose-dependent decrease”, the “decrease in NADPH” value (T cell lineages) was “greater than 10 fold” and the “sensitivity of NADPH pools” value [6] was “fairly sensitive”. For the same molecule, the “effect on NADPH” value [7] was “did not decrease”, the “effect on NADPH” value (neutrophils) was “did impact NADPH” and the “time to restoration of NADPH, NADP+ and 6-pg levels after removing the inhibitor” value ([8]; activated CD8+ T cells) was no more than 2 h. The “effect of G6PD overexpression on dose response of NADPH and NADP+” value ([8]; active CD8+ T cells from G6PD-Tg mice vs littermate controls) was “markedly shifted the dose response”, the “time to onset of effects on NADPH labeling and NADP+, NADPH and 6-pg levels” value ([8]; active CD8+ T cells, 50 μM) was no more than 10 min and the “NADPH and 6-pg levels” value ([8]; mouse CD8+ and CD4+ T cells day 4–5 post-activation) was “decreased”. For the same molecule, the “2H transfer from glucose to NADPH” value ([8]; mouse CD8+ and CD4+ T cells day 4–5 post-activation, 10 μM, [1-2H]-glucose) was “completely blocked”, the “absolute oxPPP flux” value [9] was “blocked” and the fatty acid synthesis (active CD8+ T cells [10]) was “nearly completely ablated”. For the same molecule, the “reactive oxygen species (ROS)” value [11] was “elevated”, the “upregulation of activation markers and activation-dependent increase in cell size” value [12] was “did not alter” and the activation-dependent proliferation (CD8+ T cells [13]) was “minimal effect”. For the same molecule, the viability (CD8+ T cells [14]) was “minimal effect”, the “proliferation of CD4+ T cells” value (CD4+ T cells) was “minimal effect” and the “IFNγ and TNF-α production” value (active CD8+ T cells [15]) was “blocked”. The “IL-2 and TNF-α production” value (active CD4+ T cells) was “blocked”, the “formation and proliferation of Foxp3+ cells” value [16] was “unaffected” and the “LPS-induced pro-inflammatory cytokine production or iNOS upregulation” value [17] was “did not decrease”. For the same molecule, the “oxidative burst (oxygen consumption rate)” value (mouse neutrophils) was “decreased”, the “oxidative burst (oxygen consumption rate)” value (human neutrophils) was “decreased” and the off-target metabolic effects (HCT116 cells [18]) was “some potential off-target effects on purine nucleosides”. The “specificity of metabolic effects” value (CD8+ T cells [19]) was “clean on-target activity”.
With `CN(c1cccc(C#N)c1)c1ncc2c(n1)CCCC2=O` [G6PDi-neg-ctrl, 3-[methyl(5-oxo-5,6,7,8-tetrahydroquinazolin-2-yl)amino]benzonitrile] the “in vitro activity against human G6PD” value (recombinant human G6PD) was “lacked any activity”.
With `Cc1cccc(Nc2ncc3c(n2)CCCC3=O)c1` [G6PDi-precursor, 2-[(3-methylphenyl)amino]-5,6,7,8-tetrahydroquinazolin-5-one] the “in vitro activity against human G6PD” value (recombinant human G6PD) was “low micromolar”.
`OC[C@H]1O[C@@H](Oc2cc(O)cc(/C=C/c3ccc(O)cc3)c2)[C@H](O)[C@@H](O)[C@@H]1O` [polydatin, reference compound] was tested, and the “effect on 6-pg levels” value ([1]; HepG2 cells, 50 μM, 2 h) was “failed to decrease” and the “effect on NADPH active hydride labeling” value ([3]; 50 μM, 2 h) was “failed to decrease”.
